In publication PMC4371900 (International Journal of Nanomedicine, 2015):

Legend:
[1] = test system: genotype 1b Con1 HCV sub-genomic replicon (Huh 5-2 cells); test: Antiviral assay with Huh 5-2 cells; type: cell-based, hepatitis C virus
[2] = Cytostatic assay; type: cell-based; conditions: human, Huh 5-2 cells
How it was run: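 Huh 7 cells carrying subgenomic HCV replicon (Huh 5-2) were seeded at 5·10^3 cells/well in complete DMEM with G418. After 24 h, serial dilutions of test compound (free or γ-CD complex) were added in complete DMEM without G418. Cells proliferated 3 days at 37°C. Cell number was read by CellTiter 96 AQueous One.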

Structure (SMILES): OC[C@H]1O[C@@H]2O[C@H]3[C@H](O)[C@@H](O)[C@@H](O[C@H]4[C@H](O)[C@@H](O)[C@@H](O[C@H]5[C@H](O)[C@@H](O)[C@@H](O[C@H]6[C@H](O)[C@@H](O)[C@@H](O[C@H]7[C@H](O)[C@@H](O)[C@@H](O[C@H]8[C@H](O)[C@@H](O)[C@@H](O[C@H]9[C@H](O)[C@@H](O)[C@@H](O[C@H]1[C@H](O)[C@H]2O)O[C@@H]9CO)O[C@@H]8CO)O[C@@H]7CO)O[C@@H]6CO)O[C@@H]5CO)O[C@@H]4CO)O[C@@H]3CO [γ-CD, γ-cyclodextrin]
- luminescence ([1]; control tests with compound-free γ-CD (data not shown)): 100%
- antiviral activity in cell assays ([1]; delivered alone, free in solution): did not show antiviral activity
- viability at 3 days [2]: 100%
